ChEMBL document CHEMBL1144702, “Synthesis and structure-activity relationship studies on tryprostatin A, an inhibitor of breast cancer resistance protein” (Bioorg Med Chem, 2008)
pIC50: −log10 of the molar value. Active and inactive are the calls of the source. The calls are words filed in the database; no cut-off is given here.

Tested on: PC-3
Test: Cytotoxicity against human PC3 cells after 72 hrs by Cell Titer 96 Aqueous Non-Radioactive assay
Assay type: functional
Settings: PC-3, 72 h
Procedure, shortened: (§1)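 MCF7, NCI-H520 and PC-3 cells in RPMI-1640 + 10% FBS, 2 mM L-glutamine, 0.1 mM non-essential amino acids; 1 × 10^4 cells/well, 24 h at 37 °C, then drug in DMSO or EtOH (<1%) for 72 h. Cells under 50% survival at 100 μM retested over further concentrations for GI50. MTS/PMS read at 490 nm, blank subtracted, versus vehicle wells; quadruplicate or more.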

Compared with CC(C)=CCc1[nH]c2ccccc2c1C[C@H]1NC(=O)[C@@H]2CCCN2C1=O, COc1ccc2c(C[C@H]3NC(=O)[C@H]4CCCN4C3=O)c(CC=C(C)C)[nH]c2c1 is higher in GI50: 24.8 µM for the first, over 25 µM for the second.

Tested on: OVCAR-3
Test: Cytotoxicity against human OVCAR-3 cells
Assay type: functional
Settings: not given

CC(C)=CCc1[nH]c2ccccc2c1C[C@H]1NC(=O)[C@@H]2CCCN2C1=O and COc1ccc2c(C[C@H]3NC(=O)[C@H]4CCCN4C3=O)c(CC=C(C)C)[nH]c2c1 cannot be ordered by GI50: 28.7 µM for the first, over 25 µM for the second.

Tested on: MCF7
Test: Cytotoxicity against human MCF7 cells at 10 uM after 72 hrs by Cell Titer 96 Aqueous Non-Radioactive assay
Assay type: functional
Settings: MCF7, 72 h, read-out: Inhibition
Procedure, shortened: (§2)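 MCF7, NCI-H520 or PC-3 cells (RPMI-1640, 10% FBS) plated 1 × 10^4/well, 24 h at 37 °C, exposed 72 h to drug at 10 or 100 μM in DMSO or EtOH vehicle (controls usually 0.2%). Survival by MTS/PMS formazan absorbance at 490 nm, plate blank subtracted, as percent of vehicle wells; quadruplicate; etoposide or m-AMSA positive controls.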

CC(C)=CCc1[nH]c2ccccc2c1C[C@H]1NC(=O)[C@@H]2CCCN2C1=O and COc1ccc2c(C[C@H]3NC(=O)[C@H]4CCCN4C3=O)c(CC=C(C)C)[nH]c2c1 cannot be ordered by cell survival (% of vehicle control) at 10 µM: over 100% for the first, over 100% for the second.

Tested on: PC-3
Test: Cytotoxicity against human PC3 cells at 100 uM after 72 hrs by Cell Titer 96 Aqueous Non-Radioactive assay
Assay type: functional
Settings: PC-3, 72 h, read-out: Inhibition
Procedure, shortened: as §2

First: CC(C)=CCc1[nH]c2ccccc2c1C[C@H]1NC(=O)[C@@H]2CCCN2C1=O
Second: COc1ccc2c(C[C@H]3NC(=O)[C@H]4CCCN4C3=O)c(CC=C(C)C)[nH]c2c1
The percent cell survival at 100 µM of the first is lower: 68.5% for the first, 83.7% for the second.

Tested on: BT-549
Test: Cytotoxicity against human BT549 cells
Assay type: functional
Settings: not given

CC(C)=CCc1[nH]c2ccccc2c1C[C@H]1NC(=O)[C@@H]2CCCN2C1=O and COc1ccc2c(C[C@H]3NC(=O)[C@H]4CCCN4C3=O)c(CC=C(C)C)[nH]c2c1 cannot be ordered by GI50: 26.9 µM for the first, over 25 µM for the second.

Tested on: PC-3
Test: Cytotoxicity against human PC3 cells at 10 uM after 72 hrs by Cell Titer 96 Aqueous Non-Radioactive assay
Assay type: functional
Settings: PC-3, 72 h, read-out: Inhibition
Procedure, shortened: as §2

Going from CC(C)=CCc1[nH]c2ccccc2c1C[C@H]1NC(=O)[C@@H]2CCCN2C1=O to COc1ccc2c(C[C@H]3NC(=O)[C@H]4CCCN4C3=O)c(CC=C(C)C)[nH]c2c1, the percent cell survival relative to vehicle control at 10 µM rises from 97.3% to over 100%.

Tested on: HOP-92
Test: Cytotoxicity against human HOP92 cells
Assay type: functional
Settings: not given

Compared with CC(C)=CCc1[nH]c2ccccc2c1C[C@H]1NC(=O)[C@@H]2CCCN2C1=O, COc1ccc2c(C[C@H]3NC(=O)[C@H]4CCCN4C3=O)c(CC=C(C)C)[nH]c2c1 is 7.9-fold higher in GI50: 2.94 µM for the first, 23.1 µM for the second.

Tested on: DU-145
Test: Cytotoxicity against human DU145 cells
Assay type: functional
Settings: not given

CC(C)=CCc1[nH]c2ccccc2c1C[C@H]1NC(=O)[C@@H]2CCCN2C1=O and COc1ccc2c(C[C@H]3NC(=O)[C@H]4CCCN4C3=O)c(CC=C(C)C)[nH]c2c1 cannot be ordered by GI50: 59.5 µM for the first, over 25 µM for the second.

Tested on: MOLT-4
Test: Cytotoxicity against human MOLT4 cells
Assay type: functional
Settings: not given

CC(C)=CCc1[nH]c2ccccc2c1C[C@H]1NC(=O)[C@@H]2CCCN2C1=O and COc1ccc2c(C[C@H]3NC(=O)[C@H]4CCCN4C3=O)c(CC=C(C)C)[nH]c2c1 cannot be ordered by GI50: 34.9 µM for the first, over 25 µM for the second.

Target: DNA topoisomerase 2-alpha (Homo sapiens) (UniProt P11388)
Sequence (P11388 whole entry): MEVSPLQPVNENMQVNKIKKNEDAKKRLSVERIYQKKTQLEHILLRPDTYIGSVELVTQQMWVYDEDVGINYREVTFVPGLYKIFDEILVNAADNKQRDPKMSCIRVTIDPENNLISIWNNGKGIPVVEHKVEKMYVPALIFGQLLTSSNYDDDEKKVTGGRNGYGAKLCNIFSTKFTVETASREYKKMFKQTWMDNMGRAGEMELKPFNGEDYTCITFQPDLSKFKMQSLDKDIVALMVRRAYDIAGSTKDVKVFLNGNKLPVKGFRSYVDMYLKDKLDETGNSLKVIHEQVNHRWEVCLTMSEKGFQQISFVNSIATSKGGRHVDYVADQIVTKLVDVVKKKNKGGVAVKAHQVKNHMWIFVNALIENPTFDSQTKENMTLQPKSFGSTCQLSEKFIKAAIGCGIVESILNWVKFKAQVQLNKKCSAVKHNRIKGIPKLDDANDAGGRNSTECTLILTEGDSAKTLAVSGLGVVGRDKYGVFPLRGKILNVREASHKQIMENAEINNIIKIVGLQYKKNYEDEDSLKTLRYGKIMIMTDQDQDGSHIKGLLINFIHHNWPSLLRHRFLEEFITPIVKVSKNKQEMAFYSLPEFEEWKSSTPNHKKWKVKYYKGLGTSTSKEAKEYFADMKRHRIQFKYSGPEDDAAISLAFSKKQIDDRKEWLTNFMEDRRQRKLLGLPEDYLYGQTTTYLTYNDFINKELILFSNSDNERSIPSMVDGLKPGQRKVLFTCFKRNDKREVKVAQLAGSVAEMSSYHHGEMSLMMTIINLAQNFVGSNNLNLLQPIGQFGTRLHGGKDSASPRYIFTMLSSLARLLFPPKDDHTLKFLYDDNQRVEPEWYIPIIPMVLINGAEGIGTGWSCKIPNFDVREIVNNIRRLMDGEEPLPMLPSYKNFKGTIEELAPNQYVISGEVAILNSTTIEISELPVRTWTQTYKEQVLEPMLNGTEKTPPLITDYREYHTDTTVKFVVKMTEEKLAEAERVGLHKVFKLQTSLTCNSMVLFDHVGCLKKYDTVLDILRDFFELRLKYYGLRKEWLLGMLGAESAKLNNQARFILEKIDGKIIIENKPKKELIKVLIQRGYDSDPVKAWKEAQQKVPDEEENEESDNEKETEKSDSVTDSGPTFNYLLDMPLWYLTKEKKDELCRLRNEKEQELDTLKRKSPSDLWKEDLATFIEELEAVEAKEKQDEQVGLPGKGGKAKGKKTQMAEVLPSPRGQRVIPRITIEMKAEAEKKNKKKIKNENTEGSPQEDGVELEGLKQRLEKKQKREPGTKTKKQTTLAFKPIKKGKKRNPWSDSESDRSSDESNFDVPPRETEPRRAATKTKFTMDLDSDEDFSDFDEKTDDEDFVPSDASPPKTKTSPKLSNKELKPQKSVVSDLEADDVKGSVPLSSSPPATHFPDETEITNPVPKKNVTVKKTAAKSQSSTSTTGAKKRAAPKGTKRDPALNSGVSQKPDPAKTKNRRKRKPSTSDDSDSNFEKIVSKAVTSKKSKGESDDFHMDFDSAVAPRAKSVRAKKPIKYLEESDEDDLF
Test: Inhibition of topoisomerase 2 assessed as relaxation of supercoiled DNA at 100 uM
Settings: not given

In the case of COc1ccc2c(C[C@H]3NC(=O)[C@H]4CCCN4C3=O)c(CC=C(C)C)[nH]c2c1, the Activity was “inactive”.

Tested on: IGROV-1
Test: Cytotoxicity against human IGROV1 cells
Assay type: functional
Settings: not given

CC(C)=CCc1[nH]c2ccccc2c1C[C@H]1NC(=O)[C@@H]2CCCN2C1=O and COc1ccc2c(C[C@H]3NC(=O)[C@H]4CCCN4C3=O)c(CC=C(C)C)[nH]c2c1 cannot be ordered by GI50: 32.3 µM for the first, over 25 µM for the second.

Tested on: MCF7
Test: Cytotoxicity against human MCF7 cells after 72 hrs by Cell Titer 96 Aqueous Non-Radioactive assay
Assay type: functional
Settings: MCF7, 72 h
Procedure, shortened: as §1

CC(C)=CCc1[nH]c2ccccc2c1C[C@H]1NC(=O)[C@@H]2CCCN2C1=O and COc1ccc2c(C[C@H]3NC(=O)[C@H]4CCCN4C3=O)c(CC=C(C)C)[nH]c2c1 cannot be ordered by GI50: 25.9 µM for the first, over 25 µM for the second.

Tested on: SR
Test: Cytotoxicity against human SR cells
Assay type: functional
Settings: not given

CC(C)=CCc1[nH]c2ccccc2c1C[C@H]1NC(=O)[C@@H]2CCCN2C1=O and COc1ccc2c(C[C@H]3NC(=O)[C@H]4CCCN4C3=O)c(CC=C(C)C)[nH]c2c1 cannot be ordered by GI50: 25.4 µM for the first, over 25 µM for the second.

Tested on: EKVX
Test: Cytotoxicity against human EKVX cells
Assay type: functional
Settings: not given

Going from CC(C)=CCc1[nH]c2ccccc2c1C[C@H]1NC(=O)[C@@H]2CCCN2C1=O to COc1ccc2c(C[C@H]3NC(=O)[C@H]4CCCN4C3=O)c(CC=C(C)C)[nH]c2c1, the GI50 rises from 20.7 µM to over 25 µM.

Tested on: not listed separately
Test: Inhibition of tubulin polymerization in presence of microtubule-associated proteins
Settings: not given
Procedure, shortened: (§3)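 Tubulin containing MAPs in PME buffer (100 mM PIPES pH 6.9, 2 mM EGTA, 1 mM MgSO4) with GTP and drug in DMSO, tubulin added last; 37 °C, absorbance change at 351 nm over 10 min. Drug concentration varied across runs for delta absorbance versus concentration curves; colchicine standard curves made for each tubulin batch.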

First: COc1cc2c(c(OC)c1OC)-c1ccc(OC)c(=O)cc1[C@@H](NC(C)=O)CC2 [COLCHICINE]
Second: COc1ccc2c(C[C@H]3NC(=O)[C@H]4CCCN4C3=O)c(CC=C(C)C)[nH]c2c1
The pIC50 of the first is higher: 4.35 for the first, under 3.15 for the second.

Tested on: not listed separately
Test: Cytotoxicity against human HL60 (TB) cells
Assay type: functional
Settings: HL-60

CC(C)=CCc1[nH]c2ccccc2c1C[C@H]1NC(=O)[C@@H]2CCCN2C1=O and COc1ccc2c(C[C@H]3NC(=O)[C@H]4CCCN4C3=O)c(CC=C(C)C)[nH]c2c1 cannot be ordered by GI50: 55.7 µM for the first, over 25 µM for the second.

Tested on: not listed separately
Test: Cytotoxicity against human H520 cells at 100 uM after 72 hrs by Cell Titer 96 Aqueous Non-Radioactive assay
Assay type: functional
Settings: NCI-H520, 72 h, read-out: Inhibition
Procedure, shortened: as §2

Compared with CC(C)=CCc1[nH]c2ccccc2c1C[C@H]1NC(=O)[C@@H]2CCCN2C1=O, COc1ccc2c(C[C@H]3NC(=O)[C@H]4CCCN4C3=O)c(CC=C(C)C)[nH]c2c1 is lower in cell survival (% of vehicle control) at 100 µM: 76.5% for the first, 75.2% for the second.

Tested on: LOX IMVI
Test: Cytotoxicity against human LOX IMVI cells
Assay type: functional
Settings: not given

First: CC(C)=CCc1[nH]c2ccccc2c1C[C@H]1NC(=O)[C@@H]2CCCN2C1=O
Second: COc1ccc2c(C[C@H]3NC(=O)[C@H]4CCCN4C3=O)c(CC=C(C)C)[nH]c2c1
The GI50 of the first is lower: 17.8 µM for the first, over 25 µM for the second.

Tested on: UO-31
Test: Cytotoxicity against human UO31 cells
Assay type: functional
Settings: not given

CC(C)=CCc1[nH]c2ccccc2c1C[C@H]1NC(=O)[C@@H]2CCCN2C1=O and COc1ccc2c(C[C@H]3NC(=O)[C@H]4CCCN4C3=O)c(CC=C(C)C)[nH]c2c1 cannot be ordered by GI50: 45.7 µM for the first, over 25 µM for the second.

Tested on: K562
Test: Cytotoxicity against human K562 cells
Assay type: functional
Settings: not given

CC(C)=CCc1[nH]c2ccccc2c1C[C@H]1NC(=O)[C@@H]2CCCN2C1=O and COc1ccc2c(C[C@H]3NC(=O)[C@H]4CCCN4C3=O)c(CC=C(C)C)[nH]c2c1 cannot be ordered by GI50: 31.8 µM for the first, over 25 µM for the second.

Tested on: not listed separately
Test: Inhibition of tubulin polymerization in presence of microtubule-associated proteins at 60 uM
Settings: not given
Procedure, shortened: as §3

Work on CC(C)=CCc1[nH]c2ccccc2c1C[C@H]1NC(=O)[C@@H]2CCCN2C1=O yielded an inhibition of under 2%.

Tested on: not listed separately
Test: Cytotoxicity against human H520 cells at 10 uM after 72 hrs by Cell Titer 96 Aqueous Non-Radioactive assay
Assay type: functional
Settings: NCI-H520, 72 h, read-out: Inhibition
Procedure, shortened: as §2

Going from CC(C)=CCc1[nH]c2ccccc2c1C[C@H]1NC(=O)[C@@H]2CCCN2C1=O to COc1ccc2c(C[C@H]3NC(=O)[C@H]4CCCN4C3=O)c(CC=C(C)C)[nH]c2c1, the percent cell survival relative to vehicle at 10 µM falls from over 100% to 81.7%.

Tested on: not listed separately
Test: Cytotoxicity against human […]
Assay type: functional
Settings: not given

CC(C)=CCc1[nH]c2ccccc2c1C[C@H]1NC(=O)[C@@H]2CCCN2C1=O and COc1ccc2c(C[C@H]3NC(=O)[C@H]4CCCN4C3=O)c(CC=C(C)C)[nH]c2c1 cannot be ordered by GI50: 49.6 µM for the first, over 25 µM for the second.

Tested on: RPMI-8226
Test: Cytotoxicity against human RPMI8226 cells
Assay type: functional
Settings: not given

First: CC(C)=CCc1[nH]c2ccccc2c1C[C@H]1NC(=O)[C@@H]2CCCN2C1=O
Second: COc1ccc2c(C[C@H]3NC(=O)[C@H]4CCCN4C3=O)c(CC=C(C)C)[nH]c2c1
The GI50 of the first is lower: 18.6 µM for the first, over 25 µM for the second.

Tested on: COLO 205
Test: Cytotoxicity against human COLO205 cells
Assay type: functional
Settings: not given

CC(C)=CCc1[nH]c2ccccc2c1C[C@H]1NC(=O)[C@@H]2CCCN2C1=O and COc1ccc2c(C[C@H]3NC(=O)[C@H]4CCCN4C3=O)c(CC=C(C)C)[nH]c2c1 cannot be ordered by GI50: 39.3 µM for the first, over 25 µM for the second.

Tested on: MCF7
Test: Cytotoxicity against human MCF7 cells at 100 uM after 72 hrs by Cell Titer 96 Aqueous Non-Radioactive assay
Assay type: functional
Settings: MCF7, 72 h, read-out: Inhibition
Procedure, shortened: as §2

CC(C)=CCc1[nH]c2ccccc2c1C[C@H]1NC(=O)[C@@H]2CCCN2C1=O and COc1ccc2c(C[C@H]3NC(=O)[C@H]4CCCN4C3=O)c(CC=C(C)C)[nH]c2c1 cannot be ordered by cell survival (% of vehicle control) at 100 µM: over 100% for the first, over 100% for the second.

Tested on: CCRF-CEM
Test: Cytotoxicity against human CCRF-CEM cells
Assay type: functional
Settings: not given

Compared with CC(C)=CCc1[nH]c2ccccc2c1C[C@H]1NC(=O)[C@@H]2CCCN2C1=O, COc1ccc2c(C[C@H]3NC(=O)[C@H]4CCCN4C3=O)c(CC=C(C)C)[nH]c2c1 is higher in GI50: 22.2 µM for the first, over 25 µM for the second.
